This is an account of results in PMC7386824 (Journal of medicinal chemistry, 2020).

The test system of data set [1] is HCMV Towne. The data set can be described thus: drug combination with letermovir, plaque reduction assay, Bliss model. The data set is classed as cell-based, human cytomegalovirus. The conditions noted are these: Human betaherpesvirus 5, read-out: EC50 (Compound 1, letermovir alone). A general note: Plaque reduction counts the foci of infection that form in a cell layer.

The subject of data set [2] is HCMV Towne. The data set can be described thus: HCMV entry, indirect immunofluorescence assay for pp65. It counts as cell-based, human cytomegalovirus. The conditions noted are these: 24 h pretreatment; MLS8969 3 μM, heparin 30 μM, GCV 5 μM; IFA 2 hpi.
The subject of data set [3] is HCMV Towne (pp28-luciferase). Put plainly: pp28-luciferase recombinant HCMV Towne, luciferase activity at 72 hpi in HFFs. It counts as cell-based, human cytomegalovirus.
In a further data set the test system is MEFs. The data set can be described thus: toxicity to MEFs. The data set is classed as cell-based, mouse. The essentials:
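Uninfected mouse embryonic fibroblasts were exposed to test compound for 72 h or 8–10 days, the same time points as the antiviral assays. MTT (5 mg/mL stock in PBS) was then added, the plates were shaken at 150 rpm for 5 min and incubated at 37 °C for 2–3 h. Formazan formed by living cells was read as absorbance at 560 nm.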

In data set [4] the test system is HCMV Towne. The data set can be described thus: Western blot of viral protein expression in HCMV-infected HFFs. It counts as cell-based, human cytomegalovirus.
Data set [5] deals with HCMV Towne. The data set can be described thus: viral DNA replication and DNA load in supernatants, US17 real-time PCR. The data set is classed as cell-based, human cytomegalovirus. Conditions: HCMV Towne MOI 0.1; NFU1827 5 μM, MLS8554 2 μM, MLS8091 1.5 μM, NCGC2955 3 μM; GCV 5 μM.
Data set [6] deals with HCMV Towne. Put plainly: add-on and removal assays, luciferase activity at 72 hpi. It counts as cell-based, human cytomegalovirus. The conditions noted are these: for timing of activity in the add-on assay / timing of activity in the removal assay: compared with GCV; for HCMV suppression when compound removed at 6 h (removal assay) / activity when added at or after 24 hpi (add-on assay): HCMV Towne MOI 1, luciferase 72 hpi; for time of anti-HCMV activity: add-on and removal assays.

A further data set deals with HSV1. Put plainly: plaque reduction assay, HSV1 clinical isolate in Vero cells. It counts as cell-based, herpes simplex 1.
For another data set, the system named is HSV2. The data set can be described thus: plaque reduction assay, HSV2 clinical isolate in Vero cells. It counts as cell-based, herpes simplex 2.
The next data set relates to MCMV Smith strain. Put plainly: plaque reduction assay, MCMV in MEFs. The data set is classed as cell-based, mouse CMV.
For a further data set, the system named is EBV. The data set can be described thus: inhibition of lytic EBV replication in AKATA cells, real-time PCR. It counts as cell-based, Epstein Barr virus. (In general: Real-time PCR tracks product formation cycle by cycle.)

Entries after “also recorded” stand apart in the source; their conditions may differ.

Regarding `COc1cccc(N2CCN(C3=Nc4c(F)cccc4[C@H](CC(=O)O)N3c3cc(C(F)(F)F)ccc3OC)CC2)c1` [Letermovir], in the data set with HCMV Towne [1], the EC50 (usually the concentration that produces a half-maximal response) was found to be 1.1 ± 0.1 nM.

Turning to Heparin, the “inhibition of HCMV entry (pp65 nuclear staining)” value (“inhibition of HCMV entry” for short) with HCMV Towne [2] is “inhibited HCMV entry”.

Take `Nc1nc2c(ncn2COC(CO)CO)c(=O)[nH]1` [GCV, Ganciclovir]: the “inhibition of HCMV entry” value in the data set with HCMV Towne [2] is given as “did not affect pp65 nuclear staining”.

With `CC(C)NC(=O)C1CCN(C(=O)c2cc3sccc3n2Cc2ccc(Cl)cc2)CC1` [NCGC2955, 1-(4-(4-chIorobenzyl)-4H-thieno[3,2-b]pyrrole-5-carbonyl)-N-isopropyIpiperidine-4-carboxamide], the “dose response in pp28-luciferase assay” value in [3] is “did not show a full dose response”. For the same molecule, the “concentration at which toxicity to MEFs was observed” value with MEFs is no less than 10 µM. In addition, the “viral protein expression (Western blot)” value in the data set with HCMV Towne [4] (MOI 1, 72 hpi) is “strong reduction in viral protein expression including IE1 and IE2”. Further, in the data set with HCMV Towne [5], the “viral DNA replication in cells” value was “modest” and the “viral DNA yield in supernatants” value is “modest”. In the data set with HCMV Towne [6], the “timing of activity in the add-on assay” value is reported as “overlapped with that of GCV” and the “timing of activity in the removal assay” value is reported as “longer activity than GCV”.

As for `CCN1CCN(CCCNC(=O)c2ccc3c(c2)sc2nc(-c4ccc(OC)cc4)cn23)CC1` [NFU1827, N-[3-(4-ethylpiperazin-1-yl)propyl]-4-(4-methoxyphenyl)-7-thia-2,5-diazatricyclo [6.4.0.02,6] dodeca-1(8),3,5,9,11-pentaene-10-carboxamide], in the data set with HSV1, the “activity against HSV1 (in words)” value is “no activity”. Besides, the “activity against HSV2 (in words)” value in the data set with HSV2 is reported as “no activity”. Moreover, the “activity against MCMV (in words)” value in the data set with MCMV Smith strain is “no activity”. For the same molecule, in the data set on HCMV Towne [4] (MOI 1, 72 hpi), the “viral protein expression (Western blot)” value was “reduced the level of both IE1 and IE2”. For the same molecule, in the data set on HCMV Towne [5], the “viral DNA replication in cells” value was “significantly reduced” and the “viral DNA yield in supernatants” value was “significantly reduced”. Besides, in the data set with HCMV Towne [6], the “HCMV suppression when compound removed at 6 h (removal assay)” value is listed as “significant HCMV suppression”, the “activity when added at or after 24 hpi (add-on assay)” value is given as “lost its ability to inhibit HCMV” and the “time of anti-HCMV activity” value is listed as 0–24 hpi.

As for `Nc1c(S(=O)(=O)c2cccs2)c2nc3ccccc3nc2n1Cc1ccccc1` [MLS8091], the “activity against HSV1 (in words)” value with HSV1 is reported as “did not inhibit”. The “activity against HSV2 (in words)” value in the data set on HSV2 was “did not inhibit”. Also, the “activity against EBV (in words)” value with EBV is given as “did not inhibit; also recorded: not active”. The “activity against MCMV (in words)” value in the data set with MCMV Smith strain was “did not inhibit”. Besides, the “viral protein expression (Western blot)” value with HCMV Towne [4] (MOI 1, 72 hpi) was “Inhibition of all viral proteins”. In the data set with HCMV Towne [5], the “viral DNA replication in cells” value was “higher than that achieved with GCV” and the “viral DNA yield in supernatants” value is listed as “not significantly different from GCV”. Also, in the data set on HCMV Towne [6], the “timing of activity in the add-on assay” value is given as “overlapped with that of GCV” and the “timing of activity in the removal assay” value is listed as “showed earlier effects”.

Regarding `CCc1ccc(NC(=O)[C@H](Cc2c[nH]c3ccccc23)NC(=O)[C@@H]2Cc3ccccc3CN2)cc1` [MLS8554], the “activity against HSV1 (in words)” value in the data set on HSV1 is listed as “active”. For the same molecule, the “activity against HSV2 (in words)” value in the data set with HSV2 is on record as “active”. The “viral protein expression (Western blot)” value in the data set on HCMV Towne [4] (MOI 1, 72 hpi) is “reduced IE2, UL44, UL84 and pp65 protein levels”. In addition, in the data set with HCMV Towne [5], the “viral DNA replication in cells” value is recorded as “significantly reduced” and the “viral DNA yield in supernatants” value is “significantly reduced”. Further, in the data set on HCMV Towne [6], the “HCMV suppression when compound removed at 6 h (removal assay)” value was “near complete”, the “activity when added at or after 24 hpi (add-on assay)” value was “activity was significantly reduced” and the “time of anti-HCMV activity” value is given as 0–24 hpi.

`COc1ccc(Cl)cc1C(=O)Nc1ccc(NC(=O)c2ccco2)cc1` [MLS8969]: the “reduction of luciferase activity” value in data set [3] (compound added after infection, MOI of 1 PFU/cell, 72 hpi) is recorded as “minimal reduction in luciferase activity”. Further, in [3] (compound added before infection, range of MOIs), the “inhibition of luciferase activity” value is “MOI-dependent inhibition of luciferase activity”. Also, in the data set with HSV1, the “activity against HSV1 (in words)” value was “did not inhibit”. Also, the “activity against HSV2 (in words)” value in the data set with HSV2 is on record as “did not inhibit”. In the data set on EBV, the “activity against EBV (in words)” value is given as “did not inhibit”. For the same molecule, the “activity against MCMV (in words)” value in the data set on MCMV Smith strain was “did not inhibit”. For the same molecule, the “inhibition of HCMV entry” value in the data set with HCMV Towne [2] is on record as “inhibited HCMV entry only at MOI of 0.1”. Also, the “viral protein expression (Western blot)” value is “no inhibition of viral protein expression” with HCMV Towne [4] (MOI 1, 72 hpi); “decreased IE1/2, pp65, UL84 and UL44 protein levels” in the data set on HCMV Towne [4] (pretreatment followed by infection at low MOI (0.01), 72 hpi).
